Results taken from ChEMBL document CHEMBL1140861, “Short antisense oligonucleotides with novel 2'-4' conformationaly restricted nucleoside analogues show improved potency without increased toxicity in animals” (J Med Chem, 2009).
Active and inactive are the calls of the source. The rule behind the calls is not given here.

Tests used:
[1] = test system: Mus musculus; assay: Hepatotoxicity in BALB/c mouse assessed as increase in liver ALT level at 35 mg/kg, ip after 72 hrs; type: toxicity, organism-based; set-up: dose 35 mg/kg, route intraperitoneal; settings: in vivo
Summary of the method: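 Single ip injection of 35 mg/kg ASO into male Balb/c mice, 6 weeks old, n = 4 per group, saline control; sacrificed 72 h after dosing and ALT recorded; ANOVA with Tukey's post hoc test.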

[2] = test system: Homo sapiens; assay: Decrease in low density lipoprotein cholesterol level in normal human at 50 to 400 […] by standard enzyme-based colorimetric assay; type: functional, organism-based; set-up: scale not given: the % may be the effect or the level left
[3] = test system: Mus musculus; assay: Hepatotoxicity in BALB/c mouse assessed as increase in liver ALT level at 0.5 mg/kg, ip administered twice a week for 3 weeks measured after 72 hrs of last dose; type: toxicity, organism-based; set-up: dose 0.5 mg/kg, route intraperitoneal; settings: in vivo
Summary of the method: (§1)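 Male Balb/c mice, 6 weeks old, dosed ip twice weekly for 3 weeks at 0.5, 1.5, 4.7 and 15 mg/kg (two ASOs) or 0.7, 2.3, 7.2 and 23 mg/kg (MOE control); sacrificed 72 h after last dose; ALT, liver PTEN mRNA, liver and spleen weights and body weight gain assessed; ED50 derived; errors as sd.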

[4] = test system: Mus musculus; assay: Hepatotoxicity in BALB/c mouse assessed as increase in liver ALT level at 1.5 mg/kg, ip administered twice a week for 3 weeks measured after 72 hrs of last dose; type: toxicity, organism-based; set-up: dose 1.5 mg/kg, route intraperitoneal; settings: in vivo; summary of the method: as §1
[5] = test system: Mus musculus; assay: Hepatotoxicity in BALB/c mouse assessed as increase in liver ALT level at 4.7 mg/kg, ip administered twice a week for 3 weeks measured after 72 hrs of last dose; type: toxicity, organism-based; set-up: dose 4.7 mg/kg, route intraperitoneal; settings: in vivo; summary of the method: as §1
[6] = test system: Mus musculus; assay: Hepatotoxicity in BALB/c mouse assessed as increase in liver ALT level at 15 mg/kg, ip administered twice a week for 3 weeks measured after 72 hrs of last dose; type: toxicity, organism-based; set-up: dose 15 mg/kg, route intraperitoneal; settings: in vivo; summary of the method: as §1
[7] = test system: Mus musculus; assay: Toxicity in BALB/c mouse assessed as reduction in body weight at 0.5 mg/kg, ip administered twice a week for 3 weeks measured after 72 hrs of last dose; type: organism-based; set-up: dose 0.5 mg/kg, route intraperitoneal; settings: in vivo; summary of the method: as §1
[8] = test system: Mus musculus; assay: Toxicity in BALB/c mouse assessed as reduction in body weight at 1.5 mg/kg, ip administered twice a week for 3 weeks measured after 72 hrs of last dose; type: organism-based; set-up: dose 1.5 mg/kg, route intraperitoneal; settings: in vivo; summary of the method: as §1
[9] = test system: Mus musculus; assay: Toxicity in BALB/c mouse assessed as reduction in body weight at 4.7 mg/kg, ip administered twice a week for 3 weeks measured after 72 hrs of last dose; type: organism-based; set-up: dose 4.7 mg/kg, route intraperitoneal; settings: in vivo; summary of the method: as §1
[10] = test system: Mus musculus; assay: Toxicity in BALB/c mouse assessed as reduction in body weight at 15 mg/kg, ip administered twice a week for 3 weeks measured after 72 hrs of last dose; type: organism-based; set-up: dose 15 mg/kg, route intraperitoneal; settings: in vivo; summary of the method: as §1
[11] = organism: Mus musculus; assay: Binding affinity to mouse PTEN mRNA assessed as melting temperature
Summary of the method: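 Tm of ASO–RNA duplex, i.e. melting temperature of the ASO hybridised to its complementary RNA.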

[12] = test system: bEND; assay: Reduction in mouse PTEN mRNA level expressed in mouse bEND cells; type: functional, cell-based
Summary of the method: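 bEND mouse brain endothelial cells transfected with ASO using lipofectin; PTEN mRNA reduction measured over a dose range; IC50 taken from dose-response curves.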

[13] = test system: Mus musculus; assay: Reduction of PTEN mRNA level in ip dosed BALB/c mouse liver after 72 hrs; type: functional
[14] = test system: Mus musculus; assay: Reduction of PTEN level in ip dosed BALB/c mouse liver at 37 mg/kg by Western blot analysis; type: functional, organism-based; set-up: dose 37 mg/kg
[15] = test system: Mus musculus; assay: Metabolic stability in BALB/c mouse liver assessed as antisense oligonucleotide level at 18 mg/kg; type: ADME, organism-based; set-up: dose 18 mg/kg; settings: in vivo
[16] = test system: Mus musculus; assay: Reduction of PTEN mRNA level in BALB/c mouse liver at 37 mg/kg, ip after 72 hrs; type: functional, organism-based; set-up: dose 37 mg/kg
[17] = test system: Mus musculus; assay: Reduction of PTEN mRNA level in BALB/c mouse liver at 60 mg/kg, ip after 72 hrs; type: functional, organism-based; set-up: dose 60 mg/kg
[18] = test system: Mus musculus; assay: Hepatotoxicity in BALB/c mouse assessed as increase in liver ALT level at 35 mg/kg, ip after 72 hrs; settings: in vivo
[19] = test system: Mus musculus; assay: as above; settings: in vivo; remark: listed apart in the source

## COC[C@@H]1O[C@H]2[C@H](n3ccc(=O)[nH]c3=O)O[C@]1(COP(O)(=S)O[C@@H]1[C@H]3O[C@H](COC)[C@]1(COP(O)(=S)OC[C@H]1O[C@@H](n4cnc5c(N)ncnc54)[C@H](O)[C@@H]1OP(O)(=S)OC[C@H]1O[C@@H](n4cc(C)c(=O)[nH]c4=O)[C@H](O)[C@@H]1OP(O)(=S)OC[C@H]1O[C@@H](n4cnc5c(=O)[nH]c(N)nc54)[C@H](O)[C@@H]1OP(O)(=S)OC[C@H]1O[C@@H](n4cnc5c(=O)[nH]c(N)nc54)[C@H](O)[C@@H]1OP(O)(=S)OC[C@H]1O[C@@H](n4ccc(N)nc4=O)[C@H](O)[C@@H]1OP(O)(=S)OC[C@H]1O[C@@H](n4cc(C)c(=O)[nH]c4=O)[C@H](O)[C@@H]1OP(O)(=S)OC[C@H]1O[C@@H](n4cnc5c(=O)[nH]c(N)nc54)[C@H](O)[C@@H]1OP(O)(=S)OC[C@H]1O[C@@H](n4ccc(N)nc4=O)[C@H](O)[C@@H]1OP(O)(=S)OC[C@H]1O[C@@H](n4cnc5c(N)ncnc54)[C@H](O)[C@@H]1OP(O)(=S)OC[C@H]1O[C@@H](n4cnc5c(=O)[nH]c(N)nc54)[C@H](O)[C@@H]1OP(O)(=S)OC[C@]14O[C@@H](n5ccc(N)nc5=O)[C@H](O[C@H]1COC)[C@@H]4OP(O)(=S)OC[C@]14O[C@@H](n5ccc(=O)[nH]c5=O)[C@H](O[C@H]1COC)[C@@H]4O)O[C@H]3n1ccc(N)nc1=O)[C@H]2O (stereo partly specified)
[1]
  Activity: Non-toxic

## COC[C@H]1O[C@H]2[C@H](n3ccc(=O)[nH]c3=O)O[C@]1(COP(O)(=S)O[C@H]1[C@H]3O[C@H](COC)[C@]1(COP(O)(=S)OC[C@H]1O[C@@H](n4cnc5c(N)ncnc54)[C@H](O)[C@@H]1OP(O)(=S)OC[C@H]1O[C@@H](n4cc(C)c(=O)[nH]c4=O)[C@H](O)[C@@H]1OP(O)(=S)OC[C@H]1O[C@@H](n4cnc5c(=O)[nH]c(N)nc54)[C@H](O)[C@@H]1OP(O)(=S)OC[C@H]1O[C@@H](n4cnc5c(=O)[nH]c(N)nc54)[C@H](O)[C@@H]1OP(O)(=S)OC[C@H]1O[C@@H](n4ccc(N)nc4=O)[C@H](O)[C@@H]1OP(O)(=S)OC[C@H]1O[C@@H](n4cc(C)c(=O)[nH]c4=O)[C@H](O)[C@@H]1OP(O)(=S)OC[C@H]1O[C@@H](n4cnc5c(=O)[nH]c(N)nc54)[C@H](O)[C@@H]1OP(O)(=S)OC[C@H]1O[C@@H](n4ccc(N)nc4=O)[C@H](O)[C@@H]1OP(O)(=S)OC[C@H]1O[C@@H](n4cnc5c(N)ncnc54)[C@H](O)[C@@H]1OP(O)(=S)OC[C@H]1O[C@@H](n4cnc5c(=O)[nH]c(N)nc54)[C@H](O)[C@@H]1OP(O)(=S)OC[C@]14O[C@@H](n5ccc(N)nc5=O)[C@H](O[C@@H]1COC)[C@@H]4OP(O)(=S)OC[C@]14O[C@@H](n5ccc(=O)[nH]c5=O)[C@H](O[C@@H]1COC)[C@@H]4O)O[C@H]3n1ccc(N)nc1=O)[C@H]2O (stereo partly specified)
[1]
  Activity: Non-toxic

## COCCO[C@@H]1[C@H](SP(=O)(O)OC[C@H]2O[C@@H](n3cc(C)c(=O)[nH]c3=O)[C@H](OCCOC)[C@@H]2SP(=O)(O)OC[C@H]2O[C@@H](n3cc(C)c(N)nc3=O)[C@H](OCCOC)[C@@H]2SP(=O)(O)OC[C@H]2O[C@@H](n3cnc4c(N)ncnc43)C[C@@H]2SP(=O)(O)OC[C@H]2O[C@@H](n3cnc4c(=O)[nH]c(N)nc43)C[C@@H]2SP(=O)(O)OC[C@H]2O[C@@H](n3cc(C)c(=O)[nH]c3=O)C[C@@H]2SP(=O)(O)OC[C@H]2O[C@@H](n3cc(C)c(N)nc3=O)C[C@@H]2SP(=O)(O)OC[C@H]2O[C@@H](n3cc(C)c(=O)[nH]c3=O)C[C@@H]2SP(=O)(O)OC[C@H]2O[C@@H](n3cnc4c(=O)[nH]c(N)nc43)C[C@@H]2SP(=O)(O)OC[C@H]2O[C@@H](n3cc(C)c(N)nc3=O)C[C@@H]2SP(=O)(O)OC[C@H]2O[C@@H](n3cc(C)c(=O)[nH]c3=O)C[C@@H]2SP(=O)(O)OC[C@H]2O[C@@H](n3cc(C)c(=O)[nH]c3=O)C[C@@H]2SP(=O)(O)OC[C@H]2O[C@@H](n3cc(C)c(N)nc3=O)C[C@@H]2SP(=O)(O)OC[C@H]2O[C@@H](n3cnc4c(=O)[nH]c(N)nc43)[C@H](OCCOC)[C@@H]2SP(=O)(O)OC[C@@H]2O[C@H](n3cc(C)c(N)nc3=O)[C@@H](OCCOC)[C@H]2SP(=O)(O)OC[C@@H]2O[C@H](n3cnc4c(N)ncnc43)[C@@H](OCCOC)[C@H]2SP(=O)(O)OC[C@@H]2O[C@H](n3cc(C)c(N)nc3=O)[C@@H](OCCOC)[C@H]2SP(=O)(O)OC[C@@H]2O[C@H](n3cc(C)c(N)nc3=O)[C@@H](OCCOC)[C@H]2O)[C@@H](COP(=O)(O)S[C@H]2[C@@H](OCCOC)[C@H](n3cc(C)c(N)nc3=O)O[C@@H]2COP(=O)(O)S[C@H]2[C@@H](OCCOC)[C@H](n3cnc4c(=O)[nH]c(N)nc43)O[C@@H]2CO)O[C@H]1n1cc(C)c(N)nc1=O
[2]
  Activity: 6%

## Cc1cn([C@@H]2O[C@@]3(COP(O)(=S)O[C@H]4[C@H]5O[C@H](C)[C@]4(COP(O)(=S)O[C@H]4C[C@H](n6cc(C)c(=O)[nH]c6=O)O[C@@H]4COP(O)(=S)O[C@H]4[C@@H](O)[C@H](n6cnc7c6N=CNC7N)O[C@@H]4COP(O)(=S)O[C@H]4[C@@H](O)[C@H](n6cnc7c(=O)[nH]c(N)nc76)O[C@@H]4COP(O)(=S)O[C@H]4[C@@H](O)[C@H](n6ccc(N)nc6=O)O[C@@H]4COP(O)(=S)O[C@H]4[C@@H](O)[C@H](n6cnc7c(N)ncnc76)O[C@@H]4COP(O)(=S)O[C@H]4[C@@H](O)[C@H](n6ccc(N)nc6=O)O[C@@H]4COP(O)(=S)O[C@H]4[C@@H](O)[C@H](n6cc(C)c(=O)[nH]c6=O)O[C@@H]4COP(O)(=S)O[C@H]4[C@@H](O)[C@H](n6cnc7c(=O)[nH]c(N)nc76)O[C@@H]4COP(O)(=S)O[C@H]4[C@@H](O)[C@H](n6cnc7c(=O)[nH]c(N)nc76)O[C@@H]4COP(O)(=S)O[C@H]4[C@@H](O)[C@H](n6ccc(N)nc6=O)O[C@@H]4COP(O)(=S)O[C@H]4[C@H]6O[C@H](C)[C@]4(COP(O)(=S)O[C@H]4[C@H]7O[C@H](C)[C@]4(CO)O[C@H]7n4ccc(=O)[nH]c4=O)O[C@H]6n4cc(C)c(N)nc4=O)O[C@H]5n4ccc(=O)[nH]c4=O)[C@@H](C)O[C@@H]2[C@@H]3O)c(=O)nc1N (stereo partly specified)
[3]
  Activity: Toxic
[4]
  Activity: Toxic
[5]
  Activity: Toxic
[6]
  Activity: Toxic
[7]
  Activity: Toxic
[8]
  Activity: Toxic
[9]
  Activity: Toxic
[10]
  Activity: Toxic
[11]
  Tm: 58.9 °C
[12]
  IC50: 10.3 nM
[13]
  ED50: 13 mg/kg
[14]
  Activity: Active
[15]
  Stability: 25 µg/g

## Cc1cn([C@@H]2O[C@@]3(COP(O)(=S)O[C@@H]4[C@@H](OP(O)(=S)OC[C@H]5O[C@@H](n6cc(C)c(=O)[nH]c6=O)[C@H](O)[C@@H]5OP(O)(=S)OC[C@H]5O[C@@H](n6cnc7c(=O)[nH]c(N)nc76)[C@H](O)[C@@H]5OP(O)(=S)OC[C@H]5O[C@@H](n6cnc7c(=O)[nH]c(N)nc76)[C@H](O)[C@@H]5OP(O)(=S)OC[C@H]5O[C@@H](n6ccc(N)nc6=O)[C@H](O)[C@@H]5OP(O)(=S)OC[C@H]5O[C@@H](n6cc(C)c(=O)[nH]c6=O)[C@H](O)[C@@H]5OP(O)(=S)OC[C@H]5O[C@@H](n6cnc7c(=O)[nH]c(N)nc76)[C@H](O)[C@@H]5OP(O)(=S)OC[C@H]5O[C@@H](n6ccc(N)nc6=O)[C@H](O)[C@@H]5OP(O)(=S)OC[C@H]5O[C@@H](n6cnc7c(N)ncnc76)[C@H](O)[C@@H]5OP(O)(=S)OC[C@H]5O[C@@H](n6cnc7c(=O)[nH]c(N)nc76)[C@H](O)[C@@H]5OP(O)(=S)OC[C@@]56CO[C@@H]([C@H](n7cc(C)c(N)nc7=O)O5)[C@@H]6OP(O)(=S)OC[C@@]56CO[C@@H]([C@H](n7cc(C)c(=O)[nH]c7=O)O5)[C@@H]6O)O[C@@H](n5cnc6c(N)ncnc65)[C@@H]4O)CO[C@@H]2[C@@H]3OP(O)(=S)OC[C@@]23CO[C@@H]([C@H](n4cc(C)c(=O)[nH]c4=O)O2)[C@@H]3O)c(=O)nc1N (stereo partly specified)
[1]
  Activity: Toxic
[16]
  Activity: Active
[17]
  Activity: Active
[18]
  Activity: Toxic
[19]
  Activity: Toxic
